Hits are enriched below; roughly 2.1% of the tested compounds scored in any of these assays.
CXCR6 inh: inhibitors of human CXCR6 receptor; inhibition, % at 20 µM; O00574; 360,000 tested, 0.36% active; AID 602244; CHO-K1 PathHunter CXCR6 beta-arrestin, luminescence; in the data active = inhibition above about 34%, passing the limit was not always enough;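 also: antagonist mode with CXCL16 agonist at 10 nM final; 0% = 10 nM CXCL16 with DMSO and 100% = unstimulated wells without agonist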
Target sequence (O00574 whole entry, looked up): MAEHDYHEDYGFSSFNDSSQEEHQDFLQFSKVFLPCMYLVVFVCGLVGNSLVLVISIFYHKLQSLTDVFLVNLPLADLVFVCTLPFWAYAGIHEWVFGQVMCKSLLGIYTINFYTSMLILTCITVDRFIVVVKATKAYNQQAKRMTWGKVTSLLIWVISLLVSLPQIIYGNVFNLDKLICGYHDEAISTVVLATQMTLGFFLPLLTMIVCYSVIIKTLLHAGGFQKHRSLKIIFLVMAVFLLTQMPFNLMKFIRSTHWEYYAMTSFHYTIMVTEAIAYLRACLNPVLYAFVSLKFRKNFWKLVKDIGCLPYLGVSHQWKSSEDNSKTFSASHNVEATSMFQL
HTR2A ag: activates the mouse 5-HT2A serotonin receptor. P35363. CHO-K1 mHTR2A beta-arrestin complementation, luminescence; percent of 30 µM serotonin response. activation, % at 7.6 µM. 360,000 tested, 0.66% active. AID 624169;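 active = activation above a run cutoff, the mean activation of all tested compounds plus 3 SD, cut at about 14% in these data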;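 also: 0% = plate median of compound wells and 100% = 30 µM serotonin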
CCR6 antag: blocks CCL20-driven beta-arrestin recruitment at human CCR6 | P51684 | CHO-K1 CCR6 PathHunter beta-arrestin, luminescence, CCL20-stimulated | inhibition, % at 20 µM | 340,000 tested, 0.49% active | AID 493098;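 active = compounds whose inhibition of the agonist-driven luminescence signal at 20 µM reaches about 50%, limit read from the data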;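 also: cells stimulated with CCL20 at 14 nM final; plate controls were DMSO with CCL20 for no effect and DMSO without agonist for full effect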
Target sequence (P51684 whole entry, looked up): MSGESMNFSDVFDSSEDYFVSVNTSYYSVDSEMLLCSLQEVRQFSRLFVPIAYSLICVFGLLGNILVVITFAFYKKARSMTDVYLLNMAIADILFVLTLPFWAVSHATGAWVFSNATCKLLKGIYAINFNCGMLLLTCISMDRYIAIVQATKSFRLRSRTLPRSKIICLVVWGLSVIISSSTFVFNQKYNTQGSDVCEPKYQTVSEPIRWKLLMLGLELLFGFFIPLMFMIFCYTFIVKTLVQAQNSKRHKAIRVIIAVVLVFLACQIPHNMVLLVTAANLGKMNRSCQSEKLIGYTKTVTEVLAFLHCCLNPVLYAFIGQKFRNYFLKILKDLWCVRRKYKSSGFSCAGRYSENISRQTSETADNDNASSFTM
APJ ag: activates the human apelin receptor APJ; CHO-K1 APJ PathHunter beta-arrestin, luminescence; 0% DMSO wells, 100% apelin; activation, % at 20 µM; 330,000 tested, 0.11% active;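 active = activation more than six SD over the plate average, tested at 20 µM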;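 also: 0% = DMSO alone and 100% = apelin-13 at 10 nM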
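Test system – PathHunter CHO-K1 APJ (AGTRL-1) beta-arrestin reporter cells · Input – 1000 cells/well · Compound – single test compound dose, 20 µM final, 1% DMSO · Times – compound stimulation 90 min at 25 °C, detection 60 min · Technique – beta-gal luminescence · Read-out basis – APJ–arrestin association signal · Control set – negative DMSO alone, positive Apelin-13 at 10 nM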
EBI2 antag: blocks human EBI2 receptor beta-arrestin signaling; 360,000 tested, 0.81% active; P32249; inhibition, % at 5 µM; EBI2 beta-arrestin recruitment, luminescence, 7a,25-OHC stimulated; in the data active = inhibition above about 38%;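 also: enzyme fragment complementation signal reports receptor beta-arrestin coupling in cells; 0% = agonist plus DMSO wells and 100% = wells without agonist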
APJ antagonist: blocks the human apelin receptor APJ | P35414 | CHO-K1 APJ beta-arrestin complementation, luminescence | inhibition, % at 20 µM | 330,000 tested, 0.32% active;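 active = inhibition above about 40% at 20 µM, limit read from the data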;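 also: cells challenged with 10 nM apelin-13 agonist together with compound; plate controls were apelin-13 plus DMSO wells for no effect and DMSO wells lacking apelin-13 for full effect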
* = called active by the depositor; / = no result shown.

SMILES	CXCR6 inh	HTR2A ag	CCR6 antag	APJ ag	EBI2 antag	APJ antagonist
O=C(c1c[nH]c(C(=O)C(Cl)(Cl)Cl)c1)c1ccccc1Br	-5.0	-1.2	-2.3	-0.6	-0.6	1.2
COc1ccc(CCN2CC(C(=O)NCc3cnn(C(C)C)c3)CCC2=O)cc1 (centres undefined)	-3.5	-2.8	2.5	3.9	-1.7	-4.1
O=C(NN=C1c2ccccc2-c2ccccc21)c1cccc(Br)c1	46.5*	-1.3	46.9	-3.8	12.8	39.9
Cc1onc(-c2c(Cl)cccc2Cl)c1C(=O)c1c[nH]c(C(=O)NCCCN2CCOCC2)c1	1.5	-6.0	3.6	0.2	-5.3	9.5
Oc1c(I)cc(Cl)c2cccnc12	35.7*	-0.5	55.0*	-4.1	14.5	17.1
CCc1ccc2nc(SCC(=O)N3CC(=O)Nc4ccccc43)c(C#N)cc2c1	1.5	-0.8	11.3	-0.1	48.5*	-3.5
COc1ccc(-c2nc(CS(=O)CC(=O)NCCC3=CCCCC3)c(C)o2)cc1 (centres undefined)	-9.3	39.6*	3.9	-1.6	5.5	-20.8
O=C1C(Nc2ccc(O)cc2)=C/C(=N/S(=O)(=O)c2cccs2)c2ccccc21	33.6	-2.9	59.4*	/	20.5	/
CCNC(=O)NC(=O)CSc1ccc(S(=O)(=O)N(C)C2CCCCC2)cn1	-19.0	-4.1	1.0	1.3	7.8	6.2
COc1ccccc1NC(=O)/C(=C/c1ccncc1)NC(=O)c1ccccc1	-7.0	12.4	12.4	-1.5	-10.1	11.0
CC(C)N(C(=O)COC(=O)c1cccc(N(C)C)c1)c1ccccc1	3.5	-4.4	14.3	-2.9	11.3	-2.8
COc1ccc(-c2cc(NC=O)c3ncc(-c4cccc(C(=O)N(C)C)c4)n3c2)cn1	-0.1	-2.9	/	/	7.1	/
COc1ccc(NS(=O)(=O)c2ccc3oc(SC(C)C(N)=O)nc3c2)cc1 (centres undefined)	-8.0	4.0	-3.5	2.3	-18.1	17.7
CCc1ccc(S(=O)(=O)/N=C2\C=C(Nc3ccc(O)cc3)C(=O)c3ccccc32)cc1	41.4*	-20.0	57.0*	-7.4	8.7	25.1
Cc1cccc(NC2=C/C(=N/S(=O)(=O)c3cccs3)c3ccccc3C2=O)c1	26.7	1.0	52.8*	/	16.6	/
CN(C)S(=O)(=O)c1ccc(C(=O)Nc2nc(-c3cccs3)cs2)cc1	2.2	1.3	10.2	0.0	77.2*	1.0
FC(F)(F)c1cnc(NNC(=S)Nc2ccccc2Cl)c(Cl)c1	81.6*	-5.8	84.9*	1.4	17.2	37.0
O=C(CS(=O)(=O)Cc1ccccc1)NCc1ccc2c(c1)OCO2	-1.9	-1.8	52.4*	-0.4	-5.3	2.1
CC(=O)n1cc(Nc2ccc([N+](=O)[O-])cc2)c2ccccc21	15.0	0.9	35.8	-6.0	11.4	42.4*
O=C(/C=C/c1ccc(F)cc1)c1cc(Br)ccc1O	0.2	-1.9	14.6	-3.8	9.0	2.5
COc1cc(/C=C2\C(=O)N(c3ccc(NC(C)=O)cc3)N=C2c2ccccc2)ccc1O	46.0*	-1.1	48.0	-3.8	9.0	39.7
Cc1ccc(Cl)cc1NC1=C/C(=N\S(=O)(=O)c2cccs2)c2ccccc2C1=O	30.6	-4.4	58.5*	-0.9	6.1	38.7
Cc1onc(-c2ccccc2)c1C(=O)N1CCC(CO)(Cc2ccccc2)CC1	-4.2	9.1	7.6	0.1	10.8	11.2
Cc1nn(-c2ccccc2)c(N)c1-c1ccccc1	-1.4	-1.2	5.3	-1.5	-0.8	8.1
Clc1ccc(CSc2nccn2Cc2ccccc2)cc1	-10.5	-2.8	25.7	-7.5	76.6*	-10.1
SMILES	CXCR6 inh	HTR2A ag	CCR6 antag	APJ ag	EBI2 antag	APJ antagonist
CCOC(=O)/C(=C\c1ccccc1)C(=O)c1cc(C(C)=O)c(Nc2ccccc2)s1	10.7	-4.8	27.0	5.7	47.6*	17.3
CCOC(=O)c1ccc(S(=O)(=O)N2CCN(S(=O)(=O)CC)CC2)cc1	-2.6	1.8	-5.0	7.5	1.2	-9.1
COc1cc(/C=C(/C#N)C(=O)NCCc2c[nH]c3ccccc23)ccc1OCc1ccccc1F	31.8	-3.3	57.9*	11.3	27.9	7.5
O=C(CCOc1ccccc1)OCC(=O)c1cc2ccccc2o1	28.9	5.0	85.2*	-10.1	-8.0	35.8
CCCOc1ccc(C(=O)NNC(=S)NC(=O)c2ccco2)cc1	37.4	-3.9	70.0*	-3.2	-5.1	8.9
CCc1ccc(S(=O)(=O)/N=C2\C=C(Nc3cccc(C(=O)O)c3)C(=O)c3ccccc32)cc1	18.3	-5.3	45.4	-1.8	-2.3	0.9
C=C(CN(C)C)C(=O)c1cc(C)ccc1C	96.4*	-5.2	108.1*	/	2.1	/
CN(C)CCCNC(=O)c1ccccn1	10.9	-4.0	12.6	-1.8	-9.6	-3.4
COC(=O)c1cc2c(C)c(C)c3ccccn3c-2c1C(=O)OC	10.2	11.0	-0.9	-3.0	0.1	13.4
Cc1cc2c(cc1S(=O)(=O)N1CCN(c3ccccc3)CC1)OCCN2C	3.1	-6.8	-8.2	8.3	5.2	-15.8
O=[N+]([O-])c1cccc(/C=N/Nc2nc(C(Cl)(Cl)Cl)nc3ccccc23)c1	-4.7	4.2	-3.5	15.1*	-1.9	-40.5
Cc1cc(NS(=O)(=O)c2ccc(NC(=S)NC(=O)c3ccc(Cl)cc3Cl)cc2)no1	9.3	-1.0	51.7*	-0.1	9.7	30.4
COc1cc(/C=C/c2ccc3cccc(O)c3n2)cc(Cl)c1OC	5.4	-6.1	22.6	-9.0	8.9	12.9
COc1ccccc1CN(CC(=O)NCc1ccco1)C(=O)CNS(=O)(=O)c1ccccc1	-4.8	0.5	60.8*	-4.0	3.2	8.0
On1ccccc1=S	74.6*	-26.4	83.2*	/	37.0	/
CCOC(=O)c1cc2nc(OCC)nc(OCC)c2[nH]1	-11.9	2.5	4.2	/	6.0	/
O=C(NCc1ccccc1)c1ccc(CS(=O)Cc2ccc(Cl)cc2)o1 (centres undefined)	10.8	1.5	9.9	-2.2	7.8	2.5
Cc1ccc(C(=O)ONc2ccc(N=O)cc2)cc1	-8.4	1.6	6.9	0.0	-5.0	-13.5
CCOc1ccc(NC(=O)CN2CCN(CC(=O)Nc3ccc(Cl)c(C(F)(F)F)c3)CC2)cc1	-11.0	-1.7	-4.0	-0.1	43.1*	-14.1
Fc1cccc(NC(=S)NNc2c3ccccc3nc3ccccc23)c1	37.8	-0.4	55.8*	/	-3.2	/
COc1ccc(N(C(C)=O)c2nc(C)cc(C)c2C#N)c(OC)c1	0.6	5.6	3.1	-2.4	-3.4	4.9
N#Cc1ccc(OCC(O)CN2CCN(CC(O)COc3ccc(C#N)cc3)CC2)cc1 (centres undefined)	8.3	-2.2	-1.1	0.4	14.7	8.3

Source: PubChem BioAssay
